Measured values of several laboratories.
Compare with care: the assays were run in different laboratories.
Target: Protein kinase C gamma type (PRKCG, Homo sapiens, UniProt P05129)

SMILES | effect on | mode | technique | tested at | measurement | result
COc1cc(Nc2cnc(C#N)c(O[C@H](C)CN(C)C)n2)ncc1-c1cnn(C)c1 | enzyme activity | inhibitor | radiometric | 1 µM | remaining activity | 90%
FC(F)(F)Oc1cccc(-c2cnc3ccc(-c4ccncc4)nn23)c1 | enzyme activity | inhibitor | radiometric | 5 µM | activity vs control | 76%
Cc1cc(NC(=O)c2cccc3cc(-c4cccc5[nH]nc(N)c45)ccc23)ccc1F | enzyme activity | inhibitor | – | 0.1 µM | activity vs control | 92%
COc1cc2ncnc(Nc3ccc(Oc4ccccc4)c(C)c3C)c2cc1OC | enzyme activity | inhibitor | – | 1 µM | inhibition | 1%
CCCOc1ccc(OC)c(F)c1C(=O)c1ccc(C(=O)N[C@@H]2CNC[C@H]2NC(=O)c2ccc3[nH]ncc3c2)cc1 | enzyme activity | inhibitor | – | 10 µM | remaining activity | 73%
Cc1ccc(-n2nc(C(C)(C)C)cc2NC(=O)Nc2ccc(OCCN3CCOCC3)c3ccccc23)cc1 | enzyme activity | inhibitor | – | 10 µM | inhibition | 7%
CC(C)(C)c1nc(-c2cccc(NS(=O)(=O)c3c(F)cccc3F)c2F)c(-c2ccnc(N)n2)s1 | enzyme activity | inhibitor | radiometric | 1 µM | remaining activity | 102%
CCCS(=O)(=O)Nc1ccc(F)c(C(=O)c2c[nH]c3ncc(-c4ccc(Cl)cc4)cc23)c1F | enzyme activity | inhibitor | – | 1 µM | inhibition | < 20%
Cc1ccc(Nc2nccc(N(C)c3ccc4c(C)n(C)nc4c3)n2)cc1S(N)(=O)=O | enzyme activity | inhibitor | – | 10 µM | inhibition | 45%
CCN(CC)c1ccc(C2=NNC(=O)CC2C)cc1[N+](=O)[O-] (stereo not shown) | enzyme activity | inhibitor | – | 10 µM | remaining activity | 96%
C[C@@H](N)[C@H]1CC[C@H](C(=O)Nc2ccncc2)CC1 | enzyme activity | inhibitor | TR-FRET | 10 µM | inhibition | 6.8%
O=C1NC(=O)c2cc(Nc3ccc(F)cc3)c(Nc3ccc(F)cc3)cc21 | cell-free assay | – | – | 0.5 µM | remaining signal | 102%
O=C(Nc1cnn(-c2csc(C(=O)NC3COC3)c2)c1)Nc1c(F)cccc1Cl | enzyme activity | inhibitor | – | 5 µM | remaining activity | 98.3%
COc1cc(/C=C/C(=O)CC(=O)/C=C/c2ccc(O)c(OC)c2)ccc1O | enzyme activity | inhibitor | – | 1 µM | activity vs control | 85%
CCOc1cc(-c2nncn2C)ccc1Nc1ncc2cc(C)nc(NCC(C)(C)C)c2n1 | enzyme activity | inhibitor | FRET | 1 µM | inhibition | < 15%
CC(C)c1ccc(NC(=O)c2cccs2)c(-c2nc3ccccc3[nH]c2=O)c1 | enzyme activity | inhibitor | – | 1 µM | activity vs control | 106%
